Measurements published in article PMC3632105 (Nucleic Acids Research, 2013).
“And” between values parts separate entries of the source, which are not always exact repeats. Identical values can stand only once.

How the values were obtained:
[1] = Sedimentation coefficient of the free proteins; assay type: physicochemical; details: low salt buffer: 5 mM potassium phosphate, pH 7.4, 5 mM NaCl, 8% (w/v) glycerol, 0.5 mM DTT; 20°C, 50 000 rpm
Outline: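 Sedimentation velocity in double-sector cells, recording 280 nm absorbance versus radial position. Samples were full-length DnaG, DnaG-N (residues 1–433), DnaG-C (434–581) and E. coli SSB. Concentrations came from 280 nm extinction coefficients. Data were evaluated as c(s) distributions in SEDFIT.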

DnaG-C [2] = test: Isothermal titration calorimetry of DnaG-C with SSB-Carb peptide; assay type: binding, Escherichia coli; details: for binding (association) constant KA by ITC: model of n identical independent sites
DnaG-C [3] = test: NMR titration; assay type: binding, Escherichia coli; details: 300 µM 15N-DnaG-C titrated with SSB-Carb, 295 K, 600 MHz
Outline: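 15N-DnaG-C in 5 mM potassium phosphate pH 7.4, 5 mM NaCl, 2 mM DTT, 10% D2O. Peptide was added from a 30 mM DMSO stock to final 0, 0.1, 0.3, 0.6 and 1 mM. SOFAST-HMQC spectra used 16 scans. Shift = sqrt[Δδ(1H)² + (Δδ(15N)/10)²], comparing no peptide with 1 mM.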

SSB = details: low salt conditions; cited from earlier work
[4] = 150 mM NaCl, 5 mM potassium phosphate, pH 7.4, 8% (w/v) glycerol, 25°C, SSB-Carb on DnaG-C

Molecule: DnaG: full-length E. coli DnaG primase
- sedimentation coefficient, free protein [1]: 3.4 S

Molecule: EcoSSB: Escherichia coli single-stranded DNA-binding protein; concentrations given in tetramers
- sedimentation coefficient, free protein [1]: 3.9 S

Molecule: WMDFDDDIPF [SSB-Carb]
- binding (association) constant KA by ITC (DnaG-C [2]; 5 mM NaCl, 5 mM potassium phosphate, pH 7.4, 8% (w/v) glycerol, 25°C, 1.04 mM SSB-Carb titrated into 46 µM DnaG-C): 240000 M⁻¹
- binding enthalpy ΔH by ITC (DnaG-C [2]; 5 mM NaCl, 5 mM potassium phosphate, pH 7.4, 8% (w/v) glycerol, 25°C, SSB-Carb on DnaG-C): -12.4 kcal/mol
- binding (association) constant KA by ITC (DnaG-C [2]; 150 mM NaCl, 5 mM potassium phosphate, pH 7.4, 8% (w/v) glycerol, 25°C, 1.08 mM SSB-Carb titrated into 46 µM DnaG-C): 74000 M⁻¹ and ~70000 M⁻¹
- binding enthalpy ΔH by ITC (DnaG-C [2]; [4]): -9.87 kcal/mol
- binding stoichiometry n by ITC (DnaG-C [2]; [4]): 0.89
- change of affinity on increase of salt concentration (DnaG-C [2]; from 5 to 150 mM NaCl, DnaG-C/SSB-Carb interaction, ITC): decreases the affinity only by a factor of about three
- chemical shift change of W522 side chain of DnaG-C (in words) (DnaG-C [3]): not only the chemical shifts of tryptophan 522 backbone change upon addition of SSB-Carb peptide but also those of the side chain
- chemical shift change of W522 side chain of DnaG-C (in words) (DnaG-C [3]; listed as peptide): strong changes in chemical shift on peptide binding

Molecule: χ: χ subunit of DNA polymerase III
- increase in SSB-binding affinity in presence of ssDNA (SSB): 20 fold

B1: DnaG-N: amino acid residues 1–433 of DnaG (protein, UniProt P0ABS5 1-433, looked up, fragment)
chain: MAGRIPRVFINDLLARTDIVDLIDARVKLKKQGKNFHACCPFHNEKTPSFTVNGEKQFYHCFGCGAHGNAIDFLMNYDKLEFVETVEELAAMHNLEVPFEAGSGPSQIERHQRQTLYQLMDGLNTFYQQSLQQPVATSARQYLEKRGLSHEVIARFAIGFAPPGWDNVLKRFGGNPENRQSLIDAGMLVTNDQGRSYDRFRERVMFPIRDKRGRVIGFGGRVLGNDTPKYLNSPETDIFHKGRQLYGLYEAQQDNAEPNRLLVVEGYMDVVALAQYGINYAVASLGTSTTADHIQLLFRATNNVICCYDGDRAGRDAAWRALETALPYMTDGRQLRFMFLPDGEDPDTLVRKEGKEAFEARMEQAMPLSAFLFNSLMPQVDLSTPDGRARLSTLALPLISQVPGETLRIYLRQELGNKLGILDDSQLERLMPK
- sedimentation coefficient, free protein [1]: 2.9 S

B2: DnaG-C: amino acid residues 434–581 of DnaG, C-terminal helicase-binding domain (protein, UniProt P0ABS5 434-581, looked up, fragment)
chain: AAESGVSRPVPQLKRTTMRILIGLLVQNPELATLVPPLENLDENKLPGLGLFRELVNTCLSQPGLTTGQLLEHYRGTNNAATLEKLSMWDDIADKNIAEQTFTDSLNHMFDSLLELRQEELIARERTHGLSNEERLELWTLNQELAKK
modifications: helicase-binding domain
- sedimentation coefficient, free protein [1]: 1.4 S
